Data reported in ChEMBL document CHEMBL4393681, “The identification of naturally occurring labdane diterpenoid calcaratarin D as a potential anti-inflammatory agent” (Eur J Med Chem, 2019).
pIC50: −log10 of the molar value. One block for each compound: values may come before it. Activity calls are given as the source filed them. The rule behind the calls is not given here.

How the values were obtained:
[1] = organism: Mus musculus; assay: Inhibition of LPS-stimulated NFkappaB activation in mouse RAW blue cells assessed as reduction in SEAP protein expression at 0.1 to 20 uM pretreated for 1 hr followed by LPS stimulation and measured after 24 hrs by reporter gene assay; assay type: cell-based
In short: (§1)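 RAW-Blue NF-κB–SEAP reporter cells were pretreated for 1 h with compound (0.1–20 µM), dexamethasone 1 µM or DMSO vehicle, then given LPS 25 ng/mL for 24 h. SEAP activity in the supernatant was read with LPS-treated 0.02% DMSO cells set as 100%. Mean ± SEM, n = 4.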

[2] = target: Mitogen-activated protein kinase 1 and 3 (ERK2 and ERK1) (Mus musculus) (UniProt P63085+Q63844); assay: Inhibition of LPS-stimulated ERK1/2 phosphorylation in mouse RAW264.7 cells at 5 to 20 uM pretreated for 1 hr followed by LPS stimulation and measured after 4 hrs by Western blot analysis; assay type: cell-based
In short: (§2)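 RAW264.7 cells received compound (5–20 µM) or vehicle with LPS 25 ng/mL for 4 h. Phospho-ERK1/2, SAPK/JNK, p38 and Akt were immunoblotted against a GAPDH loading control. Akt phosphorylation was quantified by band intensity, mean ± SEM, n = 4, versus 0.02% DMSO cells.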

[3] = tested on: RAW264.7; assay: Inhibition of LPS-stimulated SAPK/JNK phosphorylation in mouse RAW264.7 cells at 5 to 20 uM pretreated for 1 hr followed by LPS stimulation and measured after 4 hrs by Western blot analysis; assay type: cell-based; in short: as §2
[4] = target: MAP kinase p38 (Mus musculus) (UniProt P47811+O08911+Q9WUI1+Q9Z1B7); assay: Inhibition of LPS-stimulated p38 MAPK phosphorylation in mouse RAW264.7 cells at 5 to 20 uM pretreated for 1 hr followed by LPS stimulation and measured after 4 hrs by Western blot analysis; assay type: cell-based; in short: as §2
[5] = target: RAC-alpha serine/threonine-protein kinase (Mus musculus) (UniProt P31750); assay: Inhibition of LPS-stimulated AKT phosphorylation in mouse RAW264.7 cells at 5 to 20 uM pretreated for 1 hr followed by LPS stimulation and measured after 4 hrs by Western blot analysis; assay type: cell-based; in short: as §2
[6] = tested on: RAW264.7; assay: Anti-inflammatory activity in mouse RAW264.7 cells assessed as inhibition of LPS-induced TNFalpha production at 0.1 uM pretreated for 1 hr followed by LPS stimulation and measured after 18 hrs by ELISA relative to control; assay type: functional; parameters: scale not given: the % may be the effect or the level left
In short: (§3)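 DMSO stocks (100 mM) were tested at 0.1, 1, 5 and 20 µM on LPS-stimulated RAW264.7 cells, with dexamethasone 1 µM as positive control. Secreted TNF-α or IL-6 was normalized to the percentage of viable LPS-stimulated cells at each concentration. Mean of three separate experiments, each in triplicate.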

[7] = tested on: RAW264.7; assay: Anti-inflammatory activity in mouse RAW264.7 cells assessed as inhibition of LPS-induced TNFalpha production at 1 uM pretreated for 1 hr followed by LPS stimulation and measured after 18 hrs by ELISA relative to control; assay type: functional; parameters: scale not given: the % may be the effect or the level left; in short: as §3
[8] = Cytotoxicity against mouse RAW264.7 cells assessed as cell viability at 0.1 uM incubated for 18 hrs by celltiter-glo luminescent assay relative to control; assay type: cell-based; conditions: read-out: Activity
In short: (§4)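 Non-stimulated RAW264.7 cells were exposed to 0.1, 1, 5 and 20 µM compound from 100 mM DMSO stocks. Percent viability is the mean of three separate experiments with triplicate samples.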

[9] = tested on: RAW264.7; assay: Anti-inflammatory activity in mouse RAW264.7 cells assessed as inhibition of LPS-induced TNF-alpha mRNA expression pretreated for 1 hr followed by LPS stimulation and measured after 4 hrs by RT-PCR analysis; assay type: functional, cell-based
In short: (§5)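 RAW264.7 cells were exposed to compound (1, 5, 20 µM), dexamethasone 1 µM or 0.02% DMSO vehicle, then stimulated with LPS 25 ng/mL for 4 h. Total RNA was isolated and analysed by real-time PCR. mRNA was normalized to β-actin and expressed relative to unstimulated control cells. Mean ± SEM, n = 4.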

[10] = Cytotoxicity against mouse RAW264.7 cells assessed as cell viability at 1 uM incubated for 18 hrs by celltiter-glo luminescent assay relative to control; assay type: cell-based; conditions: read-out: Activity; in short: as §4
[11] = Cytotoxicity against mouse RAW264.7 cells assessed as cell viability at 5 uM incubated for 18 hrs by celltiter-glo luminescent assay relative to control; assay type: cell-based; conditions: read-out: Activity; in short: as §4
[12] = Cytotoxicity against mouse RAW264.7 cells assessed as cell viability at 20 uM incubated for 18 hrs by celltiter-glo luminescent assay relative to control; assay type: cell-based; conditions: read-out: Activity; in short: as §4
[13] = tested on: RAW264.7; assay: Anti-inflammatory activity in mouse RAW264.7 cells assessed as inhibition of LPS-induced TNFalpha production at 5 uM pretreated for 1 hr followed by LPS stimulation and measured after 18 hrs by ELISA relative to control; assay type: functional; parameters: scale not given: the % may be the effect or the level left; in short: as §3
[14] = tested on: RAW264.7; assay: Anti-inflammatory activity in mouse RAW264.7 cells assessed as inhibition of LPS-induced TNFalpha production at 20 uM pretreated for 1 hr followed by LPS stimulation and measured after 18 hrs by ELISA relative to control; assay type: functional; parameters: scale not given: the % may be the effect or the level left; in short: as §3
[15] = tested on: RAW264.7; assay: Anti-inflammatory activity in mouse RAW264.7 cells assessed as inhibition of LPS-induced IL-6 production at 0.1 uM pretreated for 1 hr followed by LPS stimulation and measured after 18 hrs by ELISA relative to control; assay type: functional; parameters: scale not given: the % may be the effect or the level left; in short: as §3
[16] = tested on: RAW264.7; assay: Anti-inflammatory activity in mouse RAW264.7 cells assessed as inhibition of LPS-induced IL-6 production at 1 uM pretreated for 1 hr followed by LPS stimulation and measured after 18 hrs by ELISA relative to control; assay type: functional; parameters: scale not given: the % may be the effect or the level left; in short: as §3
[17] = tested on: RAW264.7; assay: Anti-inflammatory activity in mouse RAW264.7 cells assessed as inhibition of LPS-induced IL-6 production at 5 uM pretreated for 1 hr followed by LPS stimulation and measured after 18 hrs by ELISA relative to control; assay type: functional; parameters: scale not given: the % may be the effect or the level left; in short: as §3
[18] = tested on: RAW264.7; assay: Anti-inflammatory activity in mouse RAW264.7 cells assessed as inhibition of LPS-induced IL-6 production at 20 uM pretreated for 1 hr followed by LPS stimulation and measured after 18 hrs by ELISA relative to control; assay type: functional; parameters: scale not given: the % may be the effect or the level left; in short: as §3
[19] = tested on: RAW264.7; assay: Anti-inflammatory activity against mouse RAW264.7 cells assessed as inhibition of LPS-stimulated NO production pretreated for 1 hr followed by LPS stimulation and measured after 24 hrs by Griess reagent based assay; assay type: functional, cell-based
[20] = tested on: RAW264.7; assay: Anti-inflammatory activity in mouse RAW264.7 cells assessed as inhibition of LPS-induced IL-6 mRNA expression pretreated for 1 hr followed by LPS stimulation and measured after 4 hrs by RT-PCR analysis; assay type: functional, cell-based; in short: as §5
[21] = tested on: RAW264.7; assay: Anti-inflammatory activity in mouse RAW264.7 cells assessed as inhibition of LPS-induced IL-1beta mRNA expression pretreated for 1 hr followed by LPS stimulation and measured after 4 hrs by RT-PCR analysis; assay type: functional, cell-based; in short: as §5
[22] = tested on: RAW264.7; assay: Anti-inflammatory activity in mouse RAW264.7 cells assessed as inhibition of LPS-induced MCP-1 mRNA expression pretreated for 1 hr followed by LPS stimulation and measured after 4 hrs by RT-PCR analysis; assay type: functional, cell-based; in short: as §5
[23] = tested on: RAW264.7; assay: Anti-inflammatory activity in mouse RAW264.7 cells assessed as inhibition of LPS-induced iNOS mRNA expression pretreated for 1 hr followed by LPS stimulation and measured after 4 hrs by RT-PCR analysis; assay type: functional, cell-based; in short: as §5
[24] = organism: Mus musculus; assay: Inhibition of LPS-stimulated NFkappaB activation in mouse RAW blue cells assessed as reduction in SEAP protein expression pretreated for 1 hr followed by LPS stimulation and measured after 24 hrs by reporter gene assay; assay type: cell-based; in short: as §1
[25] = target: Transcription factor p65 (Mus musculus) (UniProt Q04207); assay: Effect on p65 subunit NFkappaB phosphorylation in mouse RAW264.7 cells at 5 to 20 uM pretreated for 1 hr followed by LPS stimulation and measured after 4 hrs by Western blot analysis; assay type: cell-based
In short: (§6)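 Whole-cell lysates from RAW264.7 cells given compound (5–20 µM) or vehicle and LPS 25 ng/mL for 4 h. Phosphorylated and total p65 were immunoblotted and bands quantified densitometrically. Mean ± SEM, n = 4, compared with 0.02% DMSO cells.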

[26] = target: Transcription factor p65 (Mus musculus) (UniProt Q04207); assay: Effect on total p65 NFkappaB subunit protein level in mouse RAW264.7 cells at 5 to 20 uM pretreated for 1 hr followed by LPS stimulation and measured after 4 hrs by Western blot analysis; assay type: cell-based; in short: as §6
[27] = target: Transcription factor p65 (Mus musculus) (UniProt Q04207); assay: Inhibition of LPS-stimulated NFkappaB activation in mouse RAW264.7 cells assessed as blockade of p65 NFkappaB nuclear translocation at 20 uM pretreated for 1 hr followed by LPS stimulation and measured after 4 hrs by Western blot analysis; assay type: cell-based
In short: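 After compound at 20 µM or vehicle with LPS 25 ng/mL for 4 h, cytoplasmic and nuclear fractions were blotted for p65. TBP (nuclear) and GAPDH (cytoplasmic) served as loading controls. Nuclear p65 was quantified by band intensity, mean ± SEM, n = 4.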

[28] = target: RAC-alpha serine/threonine-protein kinase (Mus musculus) (UniProt P31750); assay: Inhibition of LPS-stimulated AKT phosphorylation in mouse RAW264.7 cells pretreated for 1 hr followed by LPS stimulation and measured after 4 hrs by Western blot analysis; assay type: cell-based; in short: as §2

Transcription factor p65 (Mus musculus), sequence (Q04207 whole entry): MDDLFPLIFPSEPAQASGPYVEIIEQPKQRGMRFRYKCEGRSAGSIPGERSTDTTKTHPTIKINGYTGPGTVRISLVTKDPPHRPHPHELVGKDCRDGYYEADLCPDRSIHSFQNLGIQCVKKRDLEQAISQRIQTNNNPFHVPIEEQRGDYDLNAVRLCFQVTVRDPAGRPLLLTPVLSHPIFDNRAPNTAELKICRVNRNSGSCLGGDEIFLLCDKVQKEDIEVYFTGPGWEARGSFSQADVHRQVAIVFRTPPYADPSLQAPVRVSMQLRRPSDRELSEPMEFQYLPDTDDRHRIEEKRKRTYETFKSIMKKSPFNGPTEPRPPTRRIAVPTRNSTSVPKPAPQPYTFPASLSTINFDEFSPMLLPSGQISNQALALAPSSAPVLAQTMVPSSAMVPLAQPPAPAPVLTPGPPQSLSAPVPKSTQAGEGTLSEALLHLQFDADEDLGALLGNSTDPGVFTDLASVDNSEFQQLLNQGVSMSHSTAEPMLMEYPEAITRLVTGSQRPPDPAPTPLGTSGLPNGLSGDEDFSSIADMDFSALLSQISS
RAC-alpha serine/threonine-protein kinase (Mus musculus), sequence (P31750 whole entry): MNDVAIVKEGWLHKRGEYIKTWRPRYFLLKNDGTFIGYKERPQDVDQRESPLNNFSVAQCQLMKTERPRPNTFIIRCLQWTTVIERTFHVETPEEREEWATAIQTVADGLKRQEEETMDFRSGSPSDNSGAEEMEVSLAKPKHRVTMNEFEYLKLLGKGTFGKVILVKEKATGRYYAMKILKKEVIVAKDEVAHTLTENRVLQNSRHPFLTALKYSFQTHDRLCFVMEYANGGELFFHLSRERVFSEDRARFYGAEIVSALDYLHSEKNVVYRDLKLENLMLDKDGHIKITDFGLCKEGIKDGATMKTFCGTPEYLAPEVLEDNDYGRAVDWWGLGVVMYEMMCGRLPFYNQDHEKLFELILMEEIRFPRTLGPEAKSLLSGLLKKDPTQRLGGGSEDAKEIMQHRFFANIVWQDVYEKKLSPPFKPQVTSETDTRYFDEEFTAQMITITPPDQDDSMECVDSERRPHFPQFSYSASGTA
Mitogen-activated protein kinase 1 and 3 (ERK2 and ERK1) (Mus musculus), sequence (P63085 whole entry, looked up): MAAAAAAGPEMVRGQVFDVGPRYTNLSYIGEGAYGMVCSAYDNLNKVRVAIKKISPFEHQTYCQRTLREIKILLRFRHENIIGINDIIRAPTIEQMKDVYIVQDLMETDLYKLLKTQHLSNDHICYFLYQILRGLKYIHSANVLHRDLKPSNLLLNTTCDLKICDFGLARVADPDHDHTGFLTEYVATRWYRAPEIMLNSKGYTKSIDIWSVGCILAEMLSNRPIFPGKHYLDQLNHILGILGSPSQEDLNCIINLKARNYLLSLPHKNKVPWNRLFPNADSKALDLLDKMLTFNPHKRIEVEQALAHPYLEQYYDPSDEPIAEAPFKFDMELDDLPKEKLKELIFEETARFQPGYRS
Mitogen-activated protein kinase 1 and 3 (ERK2 and ERK1) (Mus musculus), sequence (Q63844 whole entry, looked up): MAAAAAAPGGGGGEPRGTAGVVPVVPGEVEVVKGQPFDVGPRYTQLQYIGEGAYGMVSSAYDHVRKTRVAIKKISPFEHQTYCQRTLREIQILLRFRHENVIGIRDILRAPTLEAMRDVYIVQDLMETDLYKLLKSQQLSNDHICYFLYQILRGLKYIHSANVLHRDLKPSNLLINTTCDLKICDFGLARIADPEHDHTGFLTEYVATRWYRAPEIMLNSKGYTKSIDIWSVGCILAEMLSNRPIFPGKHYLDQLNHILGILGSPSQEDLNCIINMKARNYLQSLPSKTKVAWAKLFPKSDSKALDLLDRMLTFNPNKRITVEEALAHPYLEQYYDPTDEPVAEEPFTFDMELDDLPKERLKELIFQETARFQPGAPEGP

inhibition [2]: Active | inhibition [4]: Active | inhibition [5]: Active
SMILES: C=C1CC[C@@H]2[C@](C)(CO)[C@H](O)CC[C@@]2(C)[C@@H]1C/C=C1/C(=O)OC[C@H]1O
inhibition [1]: inactive | inhibition [3]: Active

pIC50 [19]: 5.41 | Activity [25]: inactive | Activity [26]: inactive | inhibition [27]: Active | inhibition [2]: inactive | inhibition [4]: inactive | inhibition [28]: Dose-dependent effect
SMILES: C=C1CC[C@H]2C(C)(C)CCC[C@]2(C)[C@H]1C/C=C1/C(=O)OC[C@H]1O
Activity [6]: 99.3% | Activity [7]: 63.4% | viability at 18 h, 0.1 µM [8]: 103% | inhibition [9]: Dose-dependent effect | viability at 18 h, 1 µM [10]: 95.6% | viability at 18 h, 5 µM [11]: 82.7% | viability at 18 h, 20 µM [12]: 53.7% | Activity [13]: 19.2% | Activity [14]: 1.7% | Activity [15]: 99.2% | Activity [16]: 68.1% | Activity [17]: 40% | Activity [18]: 10.8% | inhibition [19]: Dose-dependent effect | inhibition [20]: Dose-dependent effect | inhibition [21]: Dose-dependent effect | inhibition [22]: Dose-dependent effect | inhibition [23]: Dose-dependent effect | inhibition [24]: Dose-dependent effect | inhibition [3]: inactive
